{"data": "Results of several laboratories", "GHSR": "Growth hormone secretagogue receptor type 1 (GHSR, Homo sapiens, UniProt Q92847)", "USP51": "Ubiquitin carboxyl-terminal hydrolase 51 (USP51, Homo sapiens, UniProt Q70EK9)", "CASP3": "Caspase-3 (CASP3, Homo sapiens, UniProt P42574)", "note": "Protocols differ between the studies behind these lines."}
{"Structure (SMILES)": "COCc1c(-c2cc3cc(C)cc(OC)c3s2)c2c(N)ncnn2c1CN1CCNC(=O)C1", "target": "GHSR", "effect on": "ligand displacement", "technique": "radioligand", "tested at": "10 µM", "inhibition [%]": 11}
{"Structure (SMILES)": "COC(=O)C[C@](O)(CCC(C)(C)O)C(=O)O[C@@H]1C(OC)=C[C@]23CCCN2CCc2cc4c(cc2[C@H]13)OCO4", "target": "USP51", "effect on": "enzyme activity", "action": "inhibitor", "tested at": "5 µM", "inhibition [%]": 0}
{"Structure (SMILES)": "Cn1cc(-c2cccc(N3CCc4c(sc5c4CC(C)(C)C5)C3=O)c2CO)cc(Nc2ccncn2)c1=O", "target": "Calcium/calmodulin-dependent protein kinase type IV (CAMK4, Homo sapiens, UniProt Q16566)", "effect on": "enzyme activity", "action": "inhibitor", "tested at": "1 µM", "inhibition [%]": -5}
{"Structure (SMILES)": "O=C(Nc1cccnn1)N1CCN([C@@H]2CCOc3cc(C(F)(F)F)ccc32)CC1", "target": "Melanin-concentrating hormone receptor 1 (MCHR1, Homo sapiens, UniProt Q99705)", "effect on": "cell-free assay", "tested at": "20 µM", "inhibition [%]": -13}
{"Structure (SMILES)": "C#Cc1n[nH]c2c(-c3cn([C@@H](C)c4ccccc4)c(=O)[nH]c3=O)cc(F)cc12", "target": "AP2-associated protein kinase 1 (AAK1, Homo sapiens, UniProt Q2M2I8)", "effect on": "enzyme activity", "action": "inhibitor", "tested at": "0.1 µM", "inhibition [%]": -0.1}
{"Structure (SMILES)": "Cc1ncc(C)n2nc(/C=C/c3nc(N4CCCC4)cc(N4CCOCC4)n3)nc12", "target": "Prostaglandin F2-alpha receptor (PTGFR, Homo sapiens, UniProt P43088)", "effect on": "ligand displacement", "tested at": "10 µM", "inhibition [%]": -9}
{"Structure (SMILES)": "CCOC(=O)c1ccc(OC(=O)CCCCCNC(=N)N)cc1", "target": "CASP3", "effect on": "enzyme activity", "action": "inhibitor", "tested at": "10 µM", "inhibition [%]": 2}
{"Structure (SMILES)": "c1ccc(C(NCCNC(c2ccccc2)c2ccccc2)c2ccccc2)cc1", "target": "GHSR", "effect on": "cell-free assay", "tested at": "10 µM", "inhibition [%]": 86}
{"Structure (SMILES)": "CC1=C2[C@H]3OC(=O)[C@@H](C)[C@@H]3CC[C@@]2(C)C=CC1=O", "target": "USP51", "effect on": "enzyme activity", "action": "inhibitor", "tested at": "5 µM", "inhibition [%]": 28}
{"Structure (SMILES)": "C[C@H](C(=O)N[C@H]1COc2ccccc2[C@@H]1S(C)(=O)=O)c1ccc(F)cc1", "target": "GHSR", "effect on": "cell-free assay", "tested at": "10 µM", "inhibition [%]": -1}
{"Structure (SMILES)": "COC1=CC(=O)O[C@@H](/C=C/c2ccccc2)C1", "target": "USP51", "effect on": "enzyme activity", "action": "inhibitor", "tested at": "5 µM", "inhibition [%]": 40}
{"Structure (SMILES)": "C#Cc1n[nH]c2c(-c3cn(C(C)c4ccccn4)c(=O)[nH]c3=O)cc(F)cc12 (stereo not shown)", "target": "Serine/threonine-protein kinase Chk1 (CHEK1, Homo sapiens, UniProt O14757)", "effect on": "enzyme activity", "action": "inhibitor", "tested at": "1 µM", "inhibition [%]": 7}
{"Structure (SMILES)": "COc1cccc2c1cc([N+](=O)[O-])c1c(C(=O)O)cc3c(c12)OCO3", "target": "USP51", "effect on": "enzyme activity", "action": "inhibitor", "tested at": "5 µM", "inhibition [%]": 36}
{"Structure (SMILES)": "CC(=O)N[C@@H](CC(=O)O)C(=O)N[C@@H](CC(N)=O)C(=O)N[C@@H](CC(C)C)C(=O)N[C@H](C=O)CC(=O)O", "target": "CASP3", "effect on": "enzyme activity", "action": "inhibitor", "tested at": "0.1 µM", "inhibition [%]": 80}
{"Structure (SMILES)": "CC[C@H]1[C@@H]2C[C@H]3[C@@H]4N(C)c5ccccc5[C@]45C[C@@H]([C@H]2[C@H]5O)N3[C@@H]1O", "target": "USP51", "effect on": "enzyme activity", "action": "inhibitor", "tested at": "5 µM", "inhibition [%]": 26}
{"Structure (SMILES)": "CC(C)N1CCC[C@H]1CNC(=O)c1cn(C2CCCC2)c(=O)c2c1c1ccccc1n2C", "target": "Sodium- and chloride-dependent GABA transporter 1 (Slc6a1, Rattus norvegicus, UniProt P23978)", "effect on": "ligand displacement", "technique": "radioligand", "tested at": "10 µM", "inhibition [%]": -2}
